Results as given in paper PMC8884033 (Journal of medicinal chemistry, 2021).
One block for each compound: values may come before it.

Key:
recombinant human GALK1 [1] = molecular target: T1, recombinant human GALK1 (Homo sapiens, UniProt P51570); assay: GALK1 biochemical assay; settings: for fold improvement in potency compared to compound 2: ratio of GALK1 IC50 vs 2
[2] = Parallel artificial membrane permeability assay; assay type: in vitro ADME; settings: pH 7.4
Outline: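 Stirred double-sink PAMPA with a lipid/dodecane membrane designed to model GI passive permeability. Donor and acceptor both at pH 7.4. Test compound from 10 mM DMSO stock, diluted to 0.05 mM in pH 7.4 buffer (0.5% DMSO final). Permeation ran 30 min at room temperature with donor stirring. Donor and acceptor concentrations read by UV plate reader.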

mouse recombinant GALK1 [3] = molecular target: T2, mouse recombinant GALK1 (Mus musculus, UniProt Q9R0N0); assay: GALK1 biochemical assay, mouse enzyme
[4] = system: Fibroblasts derived from GALT-deficient patients; assay: Cellular Gal-1P accumulation assay after galactose challenge; assay type: cell-based, human; settings: at 3 μM, patient fibroblasts
Outline: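 GALT-deficient patient fibroblasts kept in galactose-free DMEM with 10% FBS. Inhibitor added at set concentrations for 2 to 4 h at 37 °C. Galactose then added to 0.05% for a 4 h challenge. Cells PBS-washed twice and lysed in ice-cold hypotonic buffer (25 mM Tris-HCl pH 7.4, 25 mM NaCl, 0.5 mM EDTA, protease inhibitors). Lysate needle-sheared, then spun 16,000g for 20 min at 4 °C. Gal-1P measured by alkaline phosphatase-coupled method and normalized to protein.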

[5] = Mouse pharmacokinetic studies; assay type: in vivo, CD1 mice
Outline: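 Fed CD1 mice, 6–8 weeks old, ~25–30 g. Given single IP (50 mpk), PO (30 mpk) or IV doses as solutions in 5% NMP/25% PEG 300/70% of 15% w/w Kolliphor HS 15 in water (5, 3 and 0.6 mg/mL for IP, PO and IV). Heart-puncture blood taken into heparin-Na from 3 mice per time, 5 min–24 h. Plasma analysed by LC/MS/MS. Once-daily cageside observations.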

[6] = Human liver microsome stability; assay type: in vitro ADME; settings: liver microsomes, pH 7.4
other kinases = assay: KINOMEScan screen; assay type: binding; settings: KINOMEScan at 10 μM
GALK2 = settings: cited from earlier work
recombinant human GALK1 [7] = molecular target: T1, recombinant human GALK1; settings: read-out: IC50 against human recombinant GALK1; previously reported lead; cited from earlier work
[8] = system: Fibroblasts derived from GALT-deficient patients; settings: primary fibroblast cells from patients with classic galactosemia; cited from earlier work
mouse recombinant GALK1 [9] = molecular target: T2, mouse recombinant GALK1; settings: read-out: IC50 against mouse recombinant GALK1; previously reported lead; cited from earlier work
[10] = male, CD1, mouse, plasma, iv, 3 mg/kg

T1 sequence (P51570 whole entry): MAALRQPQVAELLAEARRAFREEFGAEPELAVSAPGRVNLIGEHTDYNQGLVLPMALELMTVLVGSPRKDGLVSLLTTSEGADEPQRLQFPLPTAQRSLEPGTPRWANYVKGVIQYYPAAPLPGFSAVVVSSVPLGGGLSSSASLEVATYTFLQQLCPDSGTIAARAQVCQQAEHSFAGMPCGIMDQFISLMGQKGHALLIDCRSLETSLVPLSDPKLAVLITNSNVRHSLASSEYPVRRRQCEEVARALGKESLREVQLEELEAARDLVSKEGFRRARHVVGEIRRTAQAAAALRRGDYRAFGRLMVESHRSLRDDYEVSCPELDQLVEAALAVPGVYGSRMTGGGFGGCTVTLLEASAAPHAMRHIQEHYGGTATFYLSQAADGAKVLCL
T2 sequence (Q9R0N0 whole entry): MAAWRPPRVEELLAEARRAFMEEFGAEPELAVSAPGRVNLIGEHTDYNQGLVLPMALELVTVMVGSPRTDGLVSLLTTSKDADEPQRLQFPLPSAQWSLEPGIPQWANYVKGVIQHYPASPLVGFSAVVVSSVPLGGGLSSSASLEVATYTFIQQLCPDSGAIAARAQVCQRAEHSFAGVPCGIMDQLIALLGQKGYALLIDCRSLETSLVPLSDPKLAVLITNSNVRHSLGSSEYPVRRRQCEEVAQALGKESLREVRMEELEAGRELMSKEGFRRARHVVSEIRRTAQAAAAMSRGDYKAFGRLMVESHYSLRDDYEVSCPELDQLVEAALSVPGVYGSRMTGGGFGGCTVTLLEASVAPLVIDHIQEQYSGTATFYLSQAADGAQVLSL

SMILES: CC1=C(C(=O)Nc2cc(C(=O)O)ccn2)C(c2ccccc2Cl)N=C(Nc2nc3ccc(F)cc3o2)N1 (centres unmarked) [Compound 38, 2-(4-(2-Chlorophenyl)-2-((6-fluorobenzo[d]oxazol-2-yl)amino)-6-methyl-1,4-dihydropyrimidine-5-carboxamido)isonicotinic Acid]
biochemical potency against GALK1 (recombinant human GALK1 [1]): submicromolar

SMILES: CCn1cc(CNC(=O)C2=C(C)NC(Nc3nc4cccc(N)c4o3)=NC2c2ccc(C)cc2Cl)cn1 (centres unmarked) [Compound 69, 2-((7-Aminobenzo[d]oxazol-2-yl)amino)-4-(2-chloro-4-methylphenyl)-6-methyl-N-((1-ethyl-1H-pyrazol-4-yl)methyl)-1,4-dihydropyrimidine-5-carboxamide]
PAMPA [2]: 632 10^−6 cm/s

SMILES: CC1=C(C(=O)Nc2cc(C(=O)O)ccn2)C(c2ccccc2Cl)N=C(Nc2nc3cccc(N)c3o2)N1 (centres unmarked) [Compound 53, 2-(2-((7-Aminobenzo[d]oxazol-2-yl)amino)-4-(2-chlorophenyl)-6-methyl-1,4-dihydropyrimidine-5-carboxamido)isonicotinic Acid]
biochemical potency against GALK1 (recombinant human GALK1 [1]): submicromolar
fold potency improvement over 35 (recombinant human GALK1 [1]; ratio of GALK1 IC50 vs 35): 5 fold

SMILES: CCn1cc(CNC(=O)C2=C(C)NC(Nc3nc4ccc(F)c(N)c4o3)=N[C@H]2c2ccc(C)cc2Cl)cn1 [Compound (R)-70, (R)-2-((7-Amino-6-fluorobenzo[d]oxazol-2-yl)amino)-4-(2-chloro-4-methylphenyl)-N-((1-ethyl-1H-pyrazol-4-yl)methyl)-6-methyl-1,4-dihydropyrimidine-5-carboxamide]
fold more potent than the (S)-enantiomer (recombinant human GALK1 [1]; (R) vs (S) enantiomer at C4): 18 fold
mouse GALK1 inhibition (mouse recombinant GALK1 [3]): submicromolar
PAMPA [2]: 773 10^−6 cm/s

SMILES: CCn1cc(CNC(=O)C2=C(C)NC(Nc3nc4ccc(F)c(N)c4o3)=NC2c2ccc(C)cc2Cl)cn1 (centres unmarked) [Compound 70, 2-((7-Amino-6-fluorobenzo[d]oxazol-2-yl)amino)-4-(2-chloro-4-methylphenyl)-N-((1-ethyl-1H-pyrazol-4-yl)methyl)-6-methyl-1,4-dihydropyrimidine-5-carboxamide]
fold improvement in GALK1 inhibition over 69 (recombinant human GALK1 [1]; 6′-F vs des-fluoro 69): 4 fold
mouse GALK1 inhibition (mouse recombinant GALK1 [3]): submicromolar
PAMPA [2]: 410 10^−6 cm/s

SMILES: CCn1cc(CNC(=O)C2=C(C)NC(Nc3nc4ccc(F)c(N)c4o3)=N[C@@H]2c2ccc(C)cc2Cl)cn1 [Compound (S)-70, (S)-2-((7-Amino-6-fluorobenzo[d]oxazol-2-yl)amino)-4-(2-chloro-4-methylphenyl)-N-((1-ethyl-1H-pyrazol-4-yl)methyl)-6-methyl-1,4-dihydropyrimidine-5-carboxamide]
PAMPA [2]: 407 10^−6 cm/s

SMILES: O=C1CCCC2=C1C(c1[nH]ncc1Cl)N=C(Nc1nc3ccccc3o1)N2 (centres unmarked) [Compound 1]
cross-reactivity against other kinases (other kinases): negligible cross-reactivity
activity against GALK2 (GALK2): inactive
IC50 (recombinant human GALK1 [7]): 7.69 µM
effect on gal-1P levels [8]: lowered gal-1P levels
IC50 (mouse recombinant GALK1 [9]): 13.7 µM

Second part, led by results:

fold improvement in potency compared to compound 2 (recombinant human GALK1 [1]): 7–9 fold
SMILES: CC1=C(C(=O)NCc2cnn(C)c2)C(c2ccccc2Cl)N=C(Nc2nc3ccccc3o2)N1 (centres unmarked) [Compound 33, 2-(Benzo[d]oxazol-2-ylamino)-4-(2-chlorophenyl)-6-methyl-N-((1-methyl-1H-pyrazol-4-yl)methyl)-1,4-dihydropyrimidine-5-carboxamide]

fold better than 24 (recombinant human GALK1 [1]; GALK1 IC50 vs 24): 2 fold
SMILES: CC1=C(C(=O)NCc2ccc(C(=O)O)cc2)C(c2ccccc2Cl)N=C(Nc2nc3ccccc3o2)N1 (centres unmarked) [Compound 25, 4-((2-(Benzo[d]oxazol-2-ylamino)-4-(2-chlorophenyl)-6-methyl-1,4-dihydropyrimidine-5-carboxamido)methyl)benzoic Acid]

fold improvement in potency compared to compound 2 (recombinant human GALK1 [1]): > 5 fold
SMILES: CC1=C(C(=O)Nc2ccc(C(=O)O)cc2)C(c2ccccc2Cl)N=C(Nc2nc3ccccc3o2)N1 (centres unmarked) [Compound 16, 4-(2-(Benzo[d]oxazol-2-ylamino)-4-(2-chlorophenyl)-6-methyl-1,4-dihydropyrimidine-5-carboxamido)benzoic Acid]

PAMPA [2]: 661 10^−6 cm/s
SMILES: CC1=C(C(=O)NCc2cnn(C)c2)[C@H](c2ccc(C)cc2Cl)N=C(Nc2nc3cccc(N)c3o2)N1 [Compound (R)-67, (R)-2-((7-Aminobenzo[d]oxazol-2-yl)amino)-4-(2-chloro-4-methylphenyl)-6-methyl-N-((1-methyl-1H-pyrazol-4-yl)methyl)-1,4-dihydropyrimidine-5-carboxamide]

Papp at 30 min, 0.05 mM ([2]; PAMPA): 3150 nm/s
SMILES: CC1=C(C(=O)NCc2cnn(C)c2)C(c2ccc(C)cc2Cl)N=C(Nc2nc3cccc(N)c3o2)N1 (centres unmarked) [Compound 67, 2-((7-aminobenzo[d]oxazol-2-yl)amino)-4-(2-chloro-4-methylphenyl)-6-methyl-N-((1-methyl-1H-pyrazol-4-yl)methyl)-1,4-dihydropyrimidine-5-carboxamide]

fold improvement in potency compared to compound 2 (recombinant human GALK1 [1]): > 5 fold
SMILES: CC1=C(C(=O)Nc2cccc(C(=O)O)c2)C(c2ccccc2Cl)N=C(Nc2nc3ccccc3o2)N1 (centres unmarked) [Compound 15, 3-(2-(Benzo[d]oxazol-2-ylamino)-4-(2-chlorophenyl)-6-methyl-1,4-dihydropyrimidine-5-carboxamido)benzoic Acid]

fold improvement in potency compared to compound 2 (recombinant human GALK1 [1]): 10 fold
SMILES: CC1=C(C(=O)Nc2cc(C(=O)O)ccn2)C(c2ccccc2Cl)N=C(Nc2nc3ccccc3o2)N1 (centres unmarked) [Compound 35, 2-(2-(Benzo[d]oxazol-2-ylamino)-4-(2-chlorophenyl)-6-methyl-1,4-dihydropyrimidine-5-carboxamido)isonicotinic Acid]

fold improvement in potency compared to compound 2 (recombinant human GALK1 [1]): 7–9 fold
SMILES: CC1=C(C(=O)NCc2cn(C)cn2)C(c2ccccc2Cl)N=C(Nc2nc3ccccc3o2)N1 (centres unmarked) [Compound 32, 2-(Benzo[d]oxazol-2-ylamino)-4-(2-chlorophenyl)-6-methyl-N-((1-methyl-1H-imidazol-4-yl)methyl)-1,4-dihydropyrimidine-5-carboxamide]

mouse GALK1 inhibition (mouse recombinant GALK1 [3]): submicromolar
time up to which plasma concentrations stay above 1 μM ([5]; IP, single 50 mg/kg dose): ~ 7 h
time after which compound levels are below LLQ ([5]; IV, 3 mpk, plasma): 2 h
clearance at 24 h [5, 10]: 1.19 L/h/kg
half-life [5, 10]: ~24 min
half-life at 1 μM [6]: 47 min
PAMPA [2]: 485 10^−6 cm/s
SMILES: CC1=C(C(=O)NCc2cnn(C)c2)C(c2ccc(C)cc2Cl)N=C(Nc2nc3ccc(F)c(N)c3o2)N1 (centres unmarked) [Compound 68, 2-((7-Amino-6-fluorobenzo[d]oxazol-2-yl)amino)-4-(2-chloro-4-methylphenyl)-6-methyl-N-((1-methyl-1H-pyrazol-4-yl)methyl)-1,4-dihydropyrimidine-5-carboxamide]
gal-1P/protein levels [4]: ~ 50 % of control
